# Assay outcomes from PubChem.
# Rows were chosen to be rich in hits. Some 1.5% of all compounds tested hit in one or more screens of this group.
# PKA-R1A activ = activates the PKA-R1A holoenzyme complex. activation, % at 11.4 µM. PKA-R1A dissociation, Cy5-IP20 fluorescence polarization; scaled: DMSO 0%, 113 µM cGMP 100%. actives 0.083% (n = 340,000). P00514+P68181;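 active = percent activation above the mean of all tested compounds plus 3 SD, cut at about 19% in these data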;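 also: higher means more PKAc released from R1A so a rise in polarization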
# PKA-R2B act = PKA-R2B complex activation. P22694+P31323. PKA-R2B holoenzyme dissociation, Cy5-IP20 fluorescence polarization; R2B truncated from residue 108, S112A mutant; 0% DMSO only, 100% 113 µM cGMP. activation, % at 11.4 µM. actives 0.079% (n = 340,000). AID 504700;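 active = activation above a cutoff set at the mean over all compounds plus 3 SD, cut at about 18% in these data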;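 also: higher means more holoenzyme dissociation and a rise in polarization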
# Target sequence (P31323 whole entry, looked up, other chains not shown, the tested form may be a part): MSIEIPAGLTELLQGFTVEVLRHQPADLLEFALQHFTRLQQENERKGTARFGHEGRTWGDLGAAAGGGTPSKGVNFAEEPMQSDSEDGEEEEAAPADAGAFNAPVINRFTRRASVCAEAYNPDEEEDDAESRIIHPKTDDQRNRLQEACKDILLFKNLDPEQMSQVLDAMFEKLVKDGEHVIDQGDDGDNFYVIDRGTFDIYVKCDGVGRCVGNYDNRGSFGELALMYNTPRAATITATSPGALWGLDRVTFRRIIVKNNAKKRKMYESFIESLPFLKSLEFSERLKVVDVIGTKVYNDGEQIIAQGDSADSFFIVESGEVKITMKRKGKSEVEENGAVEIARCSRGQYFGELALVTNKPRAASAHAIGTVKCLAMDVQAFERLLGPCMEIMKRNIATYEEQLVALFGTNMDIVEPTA
# SIRT5 inh = sirtuin-5 (human) deacylase inhibition. Purified SirT5, succinyl-peptide AMC, trypsin-coupled fluorescence. inhibition, % at 15 µM. actives 1.1% (n = 330,000). AID 652115; in the data active = inhibition above about 15%
# S100A4 MyoIIA = S100A4-myosin IIA interaction inhibition; S100A4/TAMRA-MyoIIA peptide fluorescence polarization; P26447; inhibition, % at 10.7 µM; actives 0.14% (n = 360,000);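 active = mean inhibition of at least 70% across replicates, with every replicate also reaching that level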
# Target sequence (P26447 whole entry, looked up): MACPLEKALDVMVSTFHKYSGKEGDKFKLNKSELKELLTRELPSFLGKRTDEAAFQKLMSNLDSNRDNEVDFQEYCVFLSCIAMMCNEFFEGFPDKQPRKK
#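 Test system – S100A4 monomer (human) · Compound – single-point compound testing · Schedule – 5 min incubation before reading · Probe or stimulus – TAMRA-labelled myosin IIA heavy-chain peptide probe, 5 nM · Benchmarks – neutral control DMSO, positive control TFP · Medium – Calcium-containing HEPES buffer, pH 7.2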
# CRFR2-BP antag = CRF-BP/CRF-R2 complex antagonism. actives 0.59% (n = 350,000). inhibition, % at 11.8 µM. AID 588475. HEK293 CRF-R2/CRF-BP, CRF-induced calcium fluorescence;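 active = inhibition of the ligand-induced calcium signal above about 50% at the single tested concentration, limit read from the data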
# Active calls of the source: *; · = no result shown; ! = not confirmed by another sample.
SMILES,PKA-R1A activ,PKA-R2B act,SIRT5 inh,S100A4 MyoIIA,CRFR2-BP antag
COC(=O)c1c(NC(C)=O)sc2c1CCN(Cc1ccccc1)C2,-5.7,-2.4,18.0*,-4.6,16.6
Cc1noc(C)c1S(=O)(=O)Nc1ccc2c(c1)C(=O)N([C@H](C)CO)C[C@@H](C)[C@@H](CN(C)Cc1ccc(C(F)(F)F)cc1)OCCCC[C@@H](C)O2,·,·,24.2*,-2.4,·
C[C@@H](O)C#Cc1ccc([C@H]2[C@H](CO)N3CCCCN(CC4CC4)C[C@@H]23)cc1,·,·,20.6*,-0.7,·
C[C@H](CO)N1C[C@H](C)[C@@H](CN(C)Cc2ccccc2)Oc2cc(/C=C/c3ccccc3)ccc2S1(=O)=O,·,·,-3.7,3.2,·
O=C1CN(S(=O)(=O)Cc2ccccc2)C[C@H]2[C@@H](c3ccc(C#CCC4CCCC4)cc3)[C@@H](CO)N12,·,·,15.5*,2.0,·
CCCC(=O)Nc1c(C(=O)OCC)[nH]c2ccccc12,2.7,-2.5,-0.6,8.0,3.8
C[C@H]1CN([C@@H](C)CO)C(=O)c2cc(C#CC3(O)CCCC3)cnc2O[C@@H]1CN(C)C(=O)C1CCC1,·,·,4.9,6.6,·
C[C@H]1CN([C@@H](C)CO)C(=O)c2ccccc2-c2ccccc2CO[C@H]1CN(C)Cc1cccc2c1OCCCO2,·,·,-0.7,2.8,·
O=C(Cn1c(=O)n(Cc2ccc(F)cc2)c(=O)c2ccccc21)NCC1CCCO1 (stereo not drawn),-3.1,-5.9,-0.3,1.9,-0.9
O=C(Oc1ccc(C(=S)N2CCOCC2)cc1)c1ccc([N+](=O)[O-])cc1[N+](=O)[O-],-8.9,-4.9,12.5,-0.5,1.7
CCCNC(=O)N1[C@H](CO)[C@H]2c3ccccc3N(C)C[C@H]21,·,·,-3.8,3.4,·
COc1ccc(S(=O)(=O)N(C)C[C@@H]2Oc3ccc(NS(=O)(=O)c4cccs4)cc3C(=O)N([C@@H](C)CO)C[C@H]2C)cc1,·,·,-2.8,-7.3,·
CCn1cc(C(=O)OCC(=O)c2cc(C)n(-c3ccc(OC(F)F)cc3)c2C)c(=O)c2ccc(C)nc21,10.8,8.0,·,·,60.0*
CC(C)(C)NC(=O)C(c1ccccn1)N(C(=O)c1csnn1)C1CCCC1 (stereo not drawn),-9.0,16.2,26.7*,-3.0,4.9
Cc1n[nH]c(C)c1Sc1ccccc1[N+](=O)[O-],-8.0,-5.0,-0.6,-1.1,-12.2
CCOc1cc(N2CCOCC2)c(OCC)cc1NC(C)C(=O)N1CCN(CC)CC1 (stereo not drawn),-10.3,1.0,15.5*,32.1,2.7
O=C(C[C@H]1C=C[C@H](NC(=O)C2CCC2)[C@@H](CO)O1)NCc1ccncc1,·,·,-0.8,2.7,·
C[C@H](CO)N1C[C@H](C)[C@H](CN(C)C(=O)Nc2ccc3c(c2)OCO3)OCCCC[C@H](C)Oc2ccc(NC(=O)CCCCCC(=O)Nc3ccccc3N)cc2C1=O,·,·,3.7,-2.6,·
CCC(=O)Nc1ccc2c(c1)OC[C@H](C)N(Cc1cccc(F)c1)C[C@@H](C)[C@H](OC)CN(C)C2=O,·,·,19.6*,3.9,·
COc1ccc(S(=O)(=O)N[C@H]2C=C[C@H](CC(=O)NCc3ccccc3F)O[C@@H]2CO)cc1,·,·,9.0,54.8,·
Cc1noc(C)c1NC(=O)N(C)C[C@H]1Oc2ccc(NC(=O)C3CCCCC3)cc2CC(=O)N([C@H](C)CO)C[C@@H]1C,·,·,-2.3,9.1,·
O=C1CC2CS(=O)(=O)CC2N1c1ccc(Oc2ccccc2)cc1 (stereo not drawn),4.2,-5.6,0.3,-0.2,121.3*
Cc1ccc(S(=O)(=O)Nc2cccc3c2O[C@@H](CN(C)Cc2ccc4c(c2)OCO4)[C@@H](C)CN([C@@H](C)CO)C3=O)cc1,·,·,-4.3,-4.8,·
COc1ccc(-n2nc(C(=O)O)cc2-c2ccccc2)cc1,-7.4,1.0,17.6*,-8.1,-0.7
CC(C)CCN1CCN(Cc2cnc(N3CCCC3)s2)CC1CCO (stereo not drawn),-4.9,1.0,38.2*,-3.2,3.8
SMILES,PKA-R1A activ,PKA-R2B act,SIRT5 inh,S100A4 MyoIIA,CRFR2-BP antag
CNC[C@H]1Oc2ccc(NC(=O)Nc3ccc(OC)cc3)cc2CC(=O)N([C@H](C)CO)C[C@H]1C,·,·,0.3,6.8,·
C[C@H](CO)N1C[C@H](C)[C@H](CN(C)Cc2cccc(C(F)(F)F)c2)Oc2ncc(C#Cc3ccc(F)cc3)cc2C1=O,·,·,1.7,17.6,·
C[C@@H]1CN([C@H](C)CO)C(=O)c2cc(NS(=O)(=O)c3ccccc3)ccc2O[C@@H]1CN(C)Cc1ccc(-c2ccccc2)cc1,·,·,15.3*,1.8,·
CC(C)NC(=O)N(C)C[C@H]1Oc2ccc(NC(=O)Nc3ccccc3)cc2CC(=O)N([C@H](C)CO)C[C@@H]1C,·,·,0.0,9.4,·
Cc1ccc(S(=O)(=O)N(C)C[C@H]2OCCCC[C@@H](C)Oc3ccc(NS(=O)(=O)c4ccc(Cl)cc4)cc3C(=O)N([C@H](C)CO)C[C@H]2C)cc1,·,·,28.5*,-15.0,·
C[C@@H]1CN([C@@H](C)CO)C(=O)c2cc(C#CCN(C)C)cnc2O[C@@H]1CN(C)S(=O)(=O)c1ccccc1,·,·,0.6,5.0,·
C[C@@H]1C=CCCO[C@]12C(=O)N(Cc1ccccc1C(F)(F)F)c1ccccc12,·,·,18.4*,-2.5,·
CC(C)c1ccc(Nc2nc(Cl)nc(NCc3ccco3)n2)cc1,-6.4,-3.0,-0.5,-3.5,-1.1
CO[C@H]1CN(C)C(=O)c2ccc(NC(=O)c3nc4ccccc4s3)cc2OC[C@H](C)NC[C@@H]1C,·,·,0.7,-3.7,·
COc1ccc(CN2C(=O)NC(C)(c3ccc(C)cc3)C2=O)cc1F (stereo not drawn),-11.5,-7.7,-2.5,-3.3,1.5
Nc1c(C(=O)N2CCOCC2)sc2nc3c(cc12)CCC3,-2.4,1.0,-3.3,-1.6,50.3*
COc1ccc(CN(C)C[C@@H]2Oc3ccc(NS(=O)(=O)c4ccccc4)cc3CC(=O)N([C@H](C)CO)C[C@H]2C)cc1,·,·,4.7,134.5*,·
CCCN(C[C@H]1[C@H](c2ccccc2)[C@@H](CO)N1C(C)=O)C(=O)NC(C)C,·,·,33.4*!,3.6,·
CCN(CC)C(=N)/C(C#N)=N/Nc1ccccc1,·,·,16.8*,-6.5,20.0
CN(C)CC(=O)N1[C@H](CO)[C@H](c2ccccc2)C12CN(C(=O)c1cccc(F)c1)C2,·,·,1.4,-12.4,·
